Screening results: PubChem BioAssay, several laboratories
Hsp70 act = Hsp70 transcriptional activation, primary screen; AID 1203; activation, % at 10 µM; actives 0.04% (n = 200,000); HeLa Hsp70 promoter luciferase reporter, luminescence; scaled: vehicle 0, proteasome-inhibitor control 100%;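 active = activation above the mean across all tested compounds plus 3 SD, cutoff set per campaign, cut at about 5.5% in these data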;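 note: 100% = MG132 at 30 µM as the positive control and 0% = DMSO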
Dynein cargo inh = blocks dynein driven cargo transport along microtubules | 3617.4 mouse cells, GR-EGFP nuclear translocation imaging; test concentration mostly 20 µM; stimulated with dexamethasone, 1 µM; stronger effect = lower value | z-score, hits read low | actives 0.47% (n = 220,000) | AID 1381;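 active = plate z-score of nuclear minus cytoplasmic receptor signal below a set negative limit, without overly bright fluorescence or cell loss, cut at about -3.5 in these data, passing the limit was not always enough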;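 note: z-score of nuclear minus cytoplasmic ring GR-EGFP intensity difference per well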
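Also added: dexamethasone, 1.0 µM final. Medium: tet-free, stripped-serum medium. Detection: fixed, Hoechst-stained cells imaged at 10x for EGFP. Read-out: nuclear-to-cytoplasmic GR-EGFP distribution per well. Times: induction 48 h, compound 1 h, agonist 30 min.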
EP2 mod = modulators of human EP2 prostaglandin E2 receptor. P43116. EP2-expressing cells, cAMP HTRF FRET, PGE2 co-stimulation. induction, % at 25 µM. actives 0.83% (n = 260,000);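 active = compounds whose cAMP rise, as percent of the full-agonist control response, exceeds 60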;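 note: rat C6 glioma line stably carrying human EP2 under a CMV promoter; the protocol text gives 20 µM as final concentration; 100% = response of wells given 1 µM PGE2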
Target sequence (P43116 whole entry, looked up): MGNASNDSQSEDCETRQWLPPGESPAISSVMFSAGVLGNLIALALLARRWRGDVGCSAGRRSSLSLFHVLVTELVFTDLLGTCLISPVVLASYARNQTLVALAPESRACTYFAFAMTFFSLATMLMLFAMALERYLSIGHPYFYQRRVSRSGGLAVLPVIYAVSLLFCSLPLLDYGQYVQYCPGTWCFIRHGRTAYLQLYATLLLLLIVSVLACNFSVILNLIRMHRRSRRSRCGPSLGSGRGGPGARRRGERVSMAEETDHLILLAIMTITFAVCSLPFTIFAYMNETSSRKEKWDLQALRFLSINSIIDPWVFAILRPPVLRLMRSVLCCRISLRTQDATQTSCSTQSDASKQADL
PGE2 EP2 inh = EP2 receptor (human) inhibition; C6 glioma cells expressing human EP2, cAMP TR-FRET; cells stimulated with saturating PGE2; AID 1422; actives 0.52% (n = 260,000); inhibition, % at 25 µM; P43116;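 active = percent inhibition above 40 after rounding to a whole number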;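 note: rat C6 glioma host cells with rolipram phosphodiesterase inhibitor present; the protocol text gives 20 µM as final concentration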
EP2 cAMP induct = human EP2 receptor cAMP induction, negative in counter-screens; shares compounds with EP2 mod; C6 glioma EP2 cells, cAMP HTRF induction; plus low (about EC15) PGE2 agonist; calls only at 20 µM (by protocol); actives 47% (n = 1,300); AID 1080;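 active = cAMP induction above 50% in the main assay while under 30% in all four parallel counter assays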;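 note: rat C6 glioma cells stably expressing human EP2 receptor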
Starred values were filed as active, the others as inactive; ! = not confirmed by another sample. Shown are actives, neighbours in structure and some others; about 1.7% of the full set was active somewhere.

Results for Cc1cc(NS(=O)(=O)c2cc(N3CCCC3=O)ccc2C)c2ncccc2c1 ?
EP2 mod: -45; PGE2 EP2 inh: 5

What do the screens show for `Cc1ccc2nc(N3C(=O)C(O)=C(C(=O)c4ccco4)C3c3ccco3)sc2c1` (configuration not stated)?
EP2 mod: 12; PGE2 EP2 inh: 35

How did Cn1c(=O)c2c(nc(CN3CCN(c4ccccc4)CC3)n2Cc2c(F)cccc2Cl)n(C)c1=O do in these assays?
Hsp70 act: 0; Dynein cargo inh: -0.4; EP2 mod: 71*; PGE2 EP2 inh: 2; EP2 cAMP induct: inactive

What do the screens show for `Cc1nnc(NC(=O)CSc2nc(Cc3ccccc3)nc3ccccc23)s1`?
EP2 mod: 10; PGE2 EP2 inh: 10

Results for c1ccc(CNc2nc(-c3cccs3)nc3ccccc23)cc1 ?
Hsp70 act: 0; Dynein cargo inh: -0.96; EP2 mod: 7; PGE2 EP2 inh: 13

What do the screens show for `COCCNC(=O)C(c1ccc(F)cc1)N(CC1CCCO1)C(=O)CCC(=O)Nc1ccccn1` (configuration not stated)?
Hsp70 act: 0; Dynein cargo inh: -0.78; EP2 mod: 72*; PGE2 EP2 inh: 10; EP2 cAMP induct: inactive

Results for FC(F)(F)c1cc(CO[C@H]2CCCN[C@H]2c2ccccc2)cc(C(F)(F)F)c1 ?
EP2 mod: 68*; PGE2 EP2 inh: 14; EP2 cAMP induct: inactive

What do the screens show for `COCCNC(=O)/C(C#N)=C/c1ccc(O)c([N+](=O)[O-])c1`?
Hsp70 act: 0; Dynein cargo inh: 1.7; EP2 mod: 0; PGE2 EP2 inh: 7

Results for CCOC(=O)CSc1nc(Cc2ccccc2)nc2ccccc12 ?
Hsp70 act: 0; Dynein cargo inh: -0.9; EP2 mod: 70*; PGE2 EP2 inh: 10; EP2 cAMP induct: active

What do the screens show for `Cc1ccc(C)c(/C(O)=C2/C(=O)C(=O)N(CCN(C)C)C2c2cccnc2)c1` (configuration not stated)?
EP2 mod: 30; PGE2 EP2 inh: 10

How did O=C(O)C(O)Cc1c[nH]c2ccccc12 (configuration not stated) do in these assays?
Hsp70 act: 0; Dynein cargo inh: 0.11; EP2 mod: 0; PGE2 EP2 inh: 18

What do the screens show for `CC(C)OC(=O)CSc1nc(Cc2ccccc2)nc2ccccc12`?
Hsp70 act: 0; Dynein cargo inh: 0.13; EP2 mod: 74*; PGE2 EP2 inh: 7; EP2 cAMP induct: active

How did CCCN(Cc1cc2cc(OC)ccc2[nH]c1=O)C(=O)C(C)C do in these assays?
EP2 mod: -31; PGE2 EP2 inh: 12

What do the screens show for `CC(C)c1nc(N2CCN(C(=O)c3ccccc3)CC2)c(C#N)c2c1COC(C)(C)C2`?
Hsp70 act: 0; Dynein cargo inh: -0.39; EP2 mod: 77*; PGE2 EP2 inh: 5; EP2 cAMP induct: active

Results for CCOC(=O)c1ccccc1NC(=O)CSc1ncc(C(=O)OCC)c(N)n1 ?
Hsp70 act: 0; Dynein cargo inh: -0.53; EP2 mod: 65*!; PGE2 EP2 inh: 3; EP2 cAMP induct: inactive

Results for Cc1cc(C)c(O)c(Cc2cccc(Cc3cc(C)cc(C)c3O)c2O)c1 ?
EP2 mod: 23; PGE2 EP2 inh: 36

Results for Cc1cccc(Oc2sc(C(=O)c3ccccc3)c(N)c2C#N)c1 ?
Hsp70 act: 0; Dynein cargo inh: -1.7; EP2 mod: 72*; PGE2 EP2 inh: 8; EP2 cAMP induct: inactive

Results for COc1ccc(N2C(=O)CC(Sc3nc(C)cc(C)c3C#N)C2=O)cc1 (configuration not stated) ?
Hsp70 act: 0; Dynein cargo inh: 0.59; EP2 mod: 11; PGE2 EP2 inh: 8

How did Cc1ccc2[nH]c(=O)c(C(c3nnnn3C(C)(C)C)N3CCN(c4ccc(F)cc4)CC3)cc2c1 (configuration not stated) do in these assays?
EP2 mod: 31; PGE2 EP2 inh: 15

Results for Cc1ccc(-c2cc(C(F)(F)F)nn2-c2ccc(S(N)(=O)=O)cc2)cc1 ?
EP2 mod: 66*; PGE2 EP2 inh: 11; EP2 cAMP induct: active

How did c1ccc2oc(CN3CCOCC3)cc2c1 do in these assays?
EP2 mod: -14; PGE2 EP2 inh: 9

What do the screens show for `COc1ccc(-c2c(C(C)=O)c(C)nc3sc4c(c23)NC(c2ccccc2)NC4=O)cc1` (configuration not stated)?
Hsp70 act: 0; Dynein cargo inh: 0.095; EP2 mod: 70*; PGE2 EP2 inh: 10; EP2 cAMP induct: inactive

Results for Nc1cc(-c2ccco2)nn(CC(=O)NCc2ccccc2F)c1=O ?
EP2 mod: -23; PGE2 EP2 inh: 1

What do the screens show for `COc1ccc(C(=O)NCCCN2CCOCC2)cc1OC`?
Hsp70 act: 0; Dynein cargo inh: -0.62; EP2 mod: 68*; PGE2 EP2 inh: 4; EP2 cAMP induct: inactive

How did CC(C)(C)c1cc(CSC(=S)NC2CCS(=O)(=O)C2)c(Br)c(C(C)(C)C)c1 (configuration not stated) do in these assays?
Hsp70 act: 0; Dynein cargo inh: 1.9; EP2 mod: 8; PGE2 EP2 inh: 9

What do the screens show for `CN(CCOc1cccc(C(F)(F)F)c1)Cc1ccccc1`?
Hsp70 act: 2; Dynein cargo inh: -0.37; EP2 mod: 23; PGE2 EP2 inh: 8

How did CSc1nc(N2CCCC2)c2c(c1C#N)CC(C)(C)OC2 do in these assays?
Hsp70 act: 0; Dynein cargo inh: -1.3; EP2 mod: 0; PGE2 EP2 inh: 6

What do the screens show for `C/C=C(\C)c1nnc(NC(=O)OCC)s1`?
Hsp70 act: 0; Dynein cargo inh: 0.29; EP2 mod: 90*; PGE2 EP2 inh: 11; EP2 cAMP induct: inactive

How did O=C(Nc1ccccc1Oc1ccccc1)c1ccccc1F do in these assays?
Hsp70 act: 0; Dynein cargo inh: -0.27; EP2 mod: 68*; PGE2 EP2 inh: 5; EP2 cAMP induct: inactive

What do the screens show for `O=C(NCCc1ccccc1)[C@@H]1C=CCN1C(=O)C1CC1`?
EP2 mod: 5; PGE2 EP2 inh: 7

Results for COc1cccc2cc(/C(=N/O)c3ccccc3)oc12 ?
Hsp70 act: 0; Dynein cargo inh: 0.16; EP2 mod: 68*; PGE2 EP2 inh: 5; EP2 cAMP induct: active

What do the screens show for `C[n+]1c(/C=C/c2ccc3c(c2)OCO3)ccc2ccccc21`?
Hsp70 act: 0; Dynein cargo inh: -0.51; EP2 mod: 5; PGE2 EP2 inh: 4

Results for Cc1c(OCc2ccccc2)c(=O)ccn1Cc1ccc(Cl)cc1 ?
Hsp70 act: 0; Dynein cargo inh: 0.33; EP2 mod: 67*; PGE2 EP2 inh: -2; EP2 cAMP induct: inactive

How did c1cn(-c2ncnc3sc4c(c23)CCCC4)cn1 do in these assays?
Hsp70 act: 0; Dynein cargo inh: 1.2; EP2 mod: -10; PGE2 EP2 inh: 21
